From ChEMBL document CHEMBL2413046, “Analogs of iso-azepinomycin as potential transition-state analog inhibitors of guanase: synthesis, biochemical screening, and structure-activity correlations of various selectively substituted imidazo[4,5-e][1,4]diazepines” (Bioorg Med Chem, 2013)

Key:
[1] = Inhibition of rabbit liver guanase assessed as inhibition of guanine hydrolysis by Lineweaver-Burk plot method; set-up: species or system Oryctolagus cuniculus
Procedure, shortened: (§1)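 Rabbit liver guanase (ammonium sulfate suspension, diluted to 0.1278 U/mL; 0.0077 units per assay) in 0.05 M Tris-HCl pH 7.4, 25°C, 1.0 mL final volume. Guanine 5–40 µM (5–6 levels) at fixed inhibitor 10, 20 or 30 µM (DMSO or methanol stocks). Initial rate from absorbance decrease at 245 nm, mean of two data sets; Ki from Lineweaver-Burk plots.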

[2] = Competitive reversible inhibition of rabbit liver guanase assessed as inhibition of guanine hydrolysis by Lineweaver-Burk plot method; set-up: species or system Oryctolagus cuniculus; procedure, shortened: as §1

Compound | Ki [1] | Ki [2]
COc1ccc(Cn2cnc3c2C(=O)NCC(OC)N3Cc2ccccc2)cc1 (stereo unspecified) | 26.5 µM | 
COC1CNC(=O)c2ncn(Cc3ccccc3)c2N1 (stereo unspecified) |  | 40 µM
CCOC1CNC(=O)c2ncn(Cc3ccc(OC)cc3)c2N1 (stereo unspecified) | 33.4 µM | 
CCOC1CNC(=O)c2ncn(Cc3ccccc3)c2N1 (stereo unspecified) |  | 47 µM
COC1CNC(=O)c2nc[nH]c2N1Cc1ccccc1 (stereo unspecified) | 8.8 µM | 

The next lines start with the values.

Ki [1] | Ki [2] | Compound
2.5 µM |  | O=C1NC(O)CNc2nc[nH]c21 (stereo unspecified) [AZEPINOMYCIN]
21 µM |  | COc1ccc(Cn2cnc3c2NC(OC)CNC3=O)cc1 (stereo unspecified)
39.7 µM |  | COC1CNC(=O)c2ncn(Cc3ccc(F)cc3)c2N1 (stereo unspecified)
43.8 µM |  | CCOC1CNC(=O)c2c(ncn2Cc2ccc(OC)cc2)N1Cc1ccccc1 (stereo unspecified)
 | 54 µM | CCCCOC1CNC(=O)c2ncn(Cc3ccccc3)c2N1 (stereo unspecified)
47.5 µM |  | COc1ccc(Cn2cnc3c2C(=O)NCC(OC)N3)cc1 (stereo unspecified)
